Reference: PubChem BioAssay
Calls of active or inactive are those of the source.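 How the source made its calls, unless noted: active means a full or partial loss of lipid-probe fluorescence in the fish gall bladder, intestine or both, judged by eye; inactive means no fluorescence loss, or compound toxic to the fish.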

Assays:
[1] = inhibitors of TNFa-induced NFkB p65 translocation, primary screen, imaging, HUVEC, MLSMR starter and 10KST1 sets (AID 438;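 active means inhibition above 20% together with a positive visual image hit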;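 further: compound added about 3h40 before a 20 min TNFalpha stimulation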;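 on inhibition: signal is the nuclear over cytoplasmic p65 intensity ratio per well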); conditions: HUVEC TNFa-induced p65 nuclear translocation; cell count: measured here: nuclei count (cytotoxicity indicator), at 2.08 µM; inhibition: at 2 µM, stronger effect = higher value, 0% TNFa-plus-vehicle, 100% no-TNFa wells
[2] = inhibitors of mutant huntingtin aggregation, primary screen, imaging, exon1htt(103Q)mCFP cells, high-content imaging (AID 483;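 active means visual image review flags a hit and inhibition of aggregation exceeds 20%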;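 further: compound exposure lasted 3 days before fixation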;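 on nuclei count: percent of the per-plate median nuclei count of sample wells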); conditions: exon1htt(103Q)mCFP cell line, aggregate imaging, at 2 µM; inhibition of aggregation: stronger effect = higher value; nuclei count: measured here: cell count, toxicity
[3] = inhibitors of E-selectin induction by TNFa, primary screen, imaging, HUVEC, immunofluorescence, MLSMR starter and 10KST1 sets (AID 487;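 active means visually confirmed hit in the image check and inhibition above 20%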;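 on inhibition: signal is fraction of cell area covered by stained E-selectin grains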;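 on nuclei count: 100% = median nuclei count of all wells on the same plate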); conditions: HUVEC TNFalpha-induced E-selectin immunofluorescence imaging, at 2 µM; inhibition: stronger effect = higher value; nuclei count: measured here: cell number, toxicity
[4] = molecular target: Voltage-gated potassium channel subunit beta-2 (Rattus norvegicus) (UniProt P62483); assay: KvBeta enzyme negative modulators, primary screen, biochemical, NADPH fluorescence (AID 622;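 active means fluorescence slope higher than the sample average by over 3 SD, cut at about -0.22 in these data, passing the limit was not always enough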;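 further: slope of raw intensity against log time taken from 70 to 1610 s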); conditions: recombinant KvBeta, 4-cyanobenzaldehyde reduction, at 10 µM, stronger effect = higher value
Voltage-gated potassium channel subunit beta-2 (Rattus norvegicus), sequence (P62483 whole entry, looked up): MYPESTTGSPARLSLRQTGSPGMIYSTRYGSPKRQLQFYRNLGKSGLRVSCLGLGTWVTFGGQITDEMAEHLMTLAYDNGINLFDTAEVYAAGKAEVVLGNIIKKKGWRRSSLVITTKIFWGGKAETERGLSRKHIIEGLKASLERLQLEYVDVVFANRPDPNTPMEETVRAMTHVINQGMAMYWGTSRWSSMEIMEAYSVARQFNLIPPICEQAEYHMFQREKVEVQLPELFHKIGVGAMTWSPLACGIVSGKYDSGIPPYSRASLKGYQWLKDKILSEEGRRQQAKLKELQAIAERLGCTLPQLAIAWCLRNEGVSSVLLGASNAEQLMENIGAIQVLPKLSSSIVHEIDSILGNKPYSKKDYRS

[5] = molecular target: Voltage-gated potassium channel subunit beta-2 (Rattus norvegicus) (UniProt P62483); assay: KvBeta positive modulators, primary screen, biochemical, NADPH fluorescence (AID 623;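 active means NADPH fluorescence slope more negative than the mean of all samples by about 3 SD, 99.7% confidence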;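 further: fluorescence intensity change per second fitted from 20 to 320 s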); conditions: Recombinant KvBeta, NADPH fluorescence decrease slope, 10 min; at 10 µM; stronger effect = lower value
[6] = molecular target: Alpha-2C adrenergic receptor (Homo sapiens) (UniProt P18825); assay: modulators of alpha2C/GIRK thallium flux, primary screen, cell-based, HEK293 alpha2C/GIRK1/2 (AID 624;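 active means fluorescence slope after compound addition differing from the mean of all screened samples at 99.7% confidence, in either direction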;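 further: slope of fluorescence ratio to pre-addition baseline per second over 15 to 24 s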); conditions: thallium flux BTC fluorescence, at 10 µM, actives lie on both sides
Alpha-2C adrenergic receptor (Homo sapiens), sequence (P18825 whole entry, looked up): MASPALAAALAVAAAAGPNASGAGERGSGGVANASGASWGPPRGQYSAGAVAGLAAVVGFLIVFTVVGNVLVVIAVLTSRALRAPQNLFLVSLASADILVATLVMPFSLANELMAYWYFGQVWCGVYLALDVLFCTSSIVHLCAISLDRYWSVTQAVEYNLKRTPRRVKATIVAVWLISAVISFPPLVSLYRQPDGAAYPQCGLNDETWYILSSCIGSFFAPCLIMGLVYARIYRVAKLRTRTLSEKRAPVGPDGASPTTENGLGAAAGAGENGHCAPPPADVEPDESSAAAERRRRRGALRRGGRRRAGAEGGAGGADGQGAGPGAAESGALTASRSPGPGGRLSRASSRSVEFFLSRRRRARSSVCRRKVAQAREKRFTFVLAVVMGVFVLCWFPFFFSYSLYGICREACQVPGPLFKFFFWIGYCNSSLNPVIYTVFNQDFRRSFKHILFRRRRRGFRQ

[7] = inhibitors of larval lipid processing in zebrafish, primary screen, whole organism, PED6 fluorescence, gall bladder and intestine (AID 686); conditions: Zebrafish larvae PED6 lipid processing, fluorescence scoring; screened at 20 µM (by protocol);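 further: larvae 5 to 7 days old with five fish per well; signal comes from phospholipase A2 cleavage of quenched PED6 carried via bile; overnight exposure to compound and PED6 before scoring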
How it was run: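 Doses: 20 µM single dose. Test system: live zebrafish larvae aged 5-7 days, whole organism. Quantity: five larvae per well. Measured by: By-eye fluorescence microscopy. Reagent: ingested quenched lipid PED6 at 100 nM. Read-out: visual per-well fluorescence inhibition score. Times: overnight exposure of larvae to compound plus PED6.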

[8] = inhibitors of Sendai virus-induced IRF3 signaling, primary screen, TLR/RLR signaling modifier project, cell-based, Sendai virus stimulus, luciferase, 10K MLSCN set (AID 602276;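 active means inhibition at or above 50% at 10 µM; inactive means inhibition below 50%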;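 further: firefly luciferase from ISG56 promoter only with Renilla not read in this screen; 0% = Sendai virus plus DMSO and 100% = medium plus DMSO without virus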); conditions: HEK293 RL24 IRF3 luciferase reporter, at 10 µM, stronger effect = higher value
[9] = inhibitors of poly I:C-induced TLR3 signaling, primary screen, cell-based, poly I:C stimulus, luciferase, 10K MLSCN set (AID 602277;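 active means inhibition of the reporter signal at or above 50%; inactive means inhibition below 50%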); conditions: HEK293-TLR3 RL24 IRF3 luciferase reporter, at 10 µM, stronger effect = higher value

SMILES	cell count [1]	inhibition [1]	inhibition of aggregation [2]	nuclei count [2] [%]	inhibition [3]	nuclei count [3] [%]	fluorescence slope [4]	NADPH fluorescence slope [5]	slope [6]	outcome [7]	inhibition [8]	inhibition [9]
O=C(NCCC1=CCCCC1)C1CCN(S(=O)(=O)c2cnc[nH]2)CC1	472	4.5% (inactive)	-8.6% (inactive)	93.1	-36.1% (inactive)	117	-0.367 (inactive)	-4.7e-05 (inactive)	0.0051 (inactive)	inactive	13.7% (inactive)	18.8% (inactive)
CCOc1ccc(NC(=O)COC(=O)Cn2cnnn2)cc1OCC	373	-19.6% (inactive)	11.4% (inactive)	57.8	33.9% (inactive)	72.6	-0.468 (inactive)	-2.6e-05 (inactive)	0.00481 (inactive)	inactive	10.8% (inactive)	9.82% (inactive)
O=S1(=O)CCN2C(=N1)SC1=C2CCN(Cc2ccccc2)C1	514	-3% (inactive)	-3.2% (inactive)	91.4	-42.3% (inactive)	144	-0.434 (inactive)	-1e-05 (inactive)	0.00453 (inactive)	inactive	17% (inactive)	13.7% (inactive)
C1CCN=C(Nc2nc3c(s2)CCCC3)CC1	432	7.3% (inactive)	-10.9% (inactive)	118	8.7% (inactive)	110	-0.413 (inactive)	-3.8e-05 (inactive)	0.00517 (inactive)	inactive	-23.9% (inactive)	-50% (inactive)
CC(=O)Nc1nnc(SCC(=O)NCC2CCCO2)s1 (configuration not stated)	415	6% (inactive)	-1.3% (inactive)	102	-123% (inactive)	110	-0.413 (inactive)	-3.1e-05 (inactive)	0.00542 (inactive)	inactive	-10.9% (inactive)	-9.89% (inactive)
Cc1cc(C(F)(F)F)c2c(C)nn(CCc3nn[nH]n3)c2n1	863	1.1% (inactive)	11.9% (inactive)	112	-20% (inactive)	117	-0.368 (inactive)	1.8e-05 (inactive)	0.00523 (inactive)	inactive	-11.3% (inactive)	-12.7% (inactive)
COc1cccc(NC(=O)c2ccccc2NS(C)(=O)=O)c1	328	-6.5% (inactive)	-12.9% (inactive)	112	-133% (inactive)	149	-0.418 (inactive)	-3.8e-05 (inactive)	0.00548 (inactive)	inactive	18.7% (inactive)	13.1% (inactive)
COc1ccc(CNc2oc(-c3cccc4ccccc34)nc2C#N)cc1	570	-3.4% (inactive)	8.1% (inactive)	86.3	56.8% (inactive)	86.1	-0.183 (inactive)	6.8e-06 (inactive)	0.00641 (inactive)	inactive	4.97% (inactive)	7.07% (inactive)
CN1CCN(c2ccc(Cl)cc2NC(=O)c2cccc(S(=O)(=O)N(C)C)c2)CC1	378	0.5% (inactive)	-6.9% (inactive)	133	14.4% (inactive)	88.8	-0.373 (inactive)	-2e-05 (inactive)	0.00491 (inactive)	inactive	6.8% (inactive)	12.4% (inactive)
Cc1ccc(NC(=O)c2ccco2)c(NC(=O)CN2C(=O)c3ccccc3C2=O)c1	402	-7.3% (inactive)	6.5% (inactive)	90.3	-162% (inactive)	155	-0.466 (inactive)	-1.3e-05 (inactive)	0.00456 (inactive)	inactive	0.0738% (inactive)	-0.596% (inactive)
CCOC(=O)c1c(C)oc2ccc(NS(=O)(=O)c3ccc4c5c(cccc35)C(=O)N4)cc12	429	6.5% (inactive)	-5.8% (inactive)	99	-185% (inactive)	114	-0.223 (inactive)	-1.1e-05 (inactive)	0.00563 (inactive)	inactive	21.2% (inactive)	2.01% (inactive)
CCOC(=O)c1cc(CC)sc1NC(=O)COC	324	-6% (inactive)	-9.4% (inactive)	86.3	34% (inactive)	80	-0.321 (inactive)	-7.5e-06 (inactive)	0.00509 (inactive)	inactive	2.16% (inactive)	4.15% (inactive)
CCC(CCC(=O)Nc1cccc(C(=O)O)c1)C(=O)O (configuration not stated)	506	8.8% (inactive)	10.2% (inactive)	86.5	49.6% (inactive)	74.2	-0.448 (inactive)	-2.4e-05 (inactive)	0.00563 (inactive)	inactive	4.27% (inactive)	-4.76% (inactive)
O=C(COc1ccc(F)cc1)Nc1ccc(-n2cnnn2)cc1	568	1.1% (inactive)	34.2% (inactive)	90.5	52.5% (inactive)	62.3	-0.409 (inactive)	-0.000109 (inactive)	0.00564 (inactive)	inactive	8.39% (inactive)	1.26% (inactive)
CCOC(=O)C1CCN(C(=O)Nc2ccc3nc(C)c(C)nc3c2)CC1	331	2% (inactive)	26.1% (inactive)	84.8	-20.1% (inactive)	90.9	-0.00743 (active)	-2.9e-06 (inactive)	0.00559 (inactive)	inactive	8.11% (inactive)	5.19% (inactive)
O=C(O)CCC(=O)NC1CCCCC1NC(=O)CCC(=O)O (configuration not stated)	488	4% (inactive)	-8.6% (inactive)	104	-189% (inactive)	129	-0.394 (inactive)	-6.2e-05 (inactive)	0.00623 (inactive)	inactive	5.12% (inactive)	3.98% (inactive)
C=CCOC(=O)CC(NC(=O)c1ccccc1)c1ccccc1 (configuration not stated)	510	9.6% (inactive)	-15.9% (inactive)	98.4	-231% (inactive)	133	-0.382 (inactive)	-6.2e-05 (inactive)	0.00447 (inactive)	inactive	13.9% (inactive)	99% (active)
COC(=O)CSc1nnc(-c2ccc(OC)cc2OC)o1	609	6.3% (inactive)	6.1% (inactive)	109	44.6% (inactive)	90.8	-0.397 (inactive)	-5.2e-05 (inactive)	0.00519 (inactive)	inactive	13.1% (inactive)	10.4% (inactive)
CCOc1ccccc1C(=O)Nn1c(C2CCC2)nc2ccccc2c1=O	292	-14% (inactive)	-21.7% (inactive)	7.3	-38.2% (inactive)	98.8	-0.467 (inactive)	-5.5e-05 (inactive)	0.00459 (inactive)	inactive	20.9% (inactive)	37.7% (inactive)
COc1ccccc1OCCNC(=O)c1cccs1	333	4.3% (inactive)	12.7% (inactive)	97.7	-31.8% (inactive)	99	-0.383 (inactive)	-5.1e-05 (inactive)	0.00529 (inactive)	inactive	-16% (inactive)	-43% (inactive)
O=C(Nc1ccon1)c1cccc(S(=O)(=O)N2CCCC2)c1	307	-2.7% (inactive)	21% (inactive)	86.7	-11.9% (inactive)	102	-0.374 (inactive)	-1.7e-05 (inactive)	0.00556 (inactive)	inactive	13.5% (inactive)	13.6% (inactive)
